For 18 compounds, IC50 and ED50 results are on record in ChEMBL document CHEMBL1132970, “Synthesis of N-substituted 4-(4-hydroxyphenyl)piperidines, 4-(4-hydroxybenzyl)piperidines, and (+/-)-3-(4-hydroxyphenyl)pyrrolidines: selective antagonists at the 1A/2B NMDA receptor subtype” (J Med Chem, 2000).

In assay [1] the target is Glutamate NMDA receptor; Grin1/Grin2a (Rattus norvegicus, UniProt P35439+Q00959). Description: Inhibitory activity against Xenopus oocytes expressing rat N-Methyl-D-aspartate (NR1A/2A) Receptor subtype. The class given is cell-based, Oocyte. The essentials:
(§1)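 Electrophysiology on oocytes expressing each NMDA subunit combination. IC50 from curve fitting of concentration-inhibition data pooled from 1-7 separate experiments.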

The target in assay [2] is Glutamate NMDA receptor; Grin1/Grin2c (Rattus norvegicus, UniProt P35439+Q00961). Description: Inhibitory activity against Xenopus oocytes expressing rat N-Methyl-D-aspartate (NR1A/2C) Receptor subtype. In kind it is cell-based, Oocyte. The essentials: as §1
Assay [3] deals with Glutamate NMDA receptor; Grin1/Grin2b (Rattus norvegicus, UniProt P35439+Q00960). Briefly: Inhibitory activity against Xenopus oocytes expressing rat N-Methyl-D-aspartate (NR1A/2B) Receptor subtype. In kind it is cell-based, Oocyte. A digest of the protocol:
as §1

Assay [4] deals with T1, Adrenergic receptor alpha-1 (Rattus norvegicus, UniProt P15823+P23944+P43140).
T1 sequence (P15823 whole entry): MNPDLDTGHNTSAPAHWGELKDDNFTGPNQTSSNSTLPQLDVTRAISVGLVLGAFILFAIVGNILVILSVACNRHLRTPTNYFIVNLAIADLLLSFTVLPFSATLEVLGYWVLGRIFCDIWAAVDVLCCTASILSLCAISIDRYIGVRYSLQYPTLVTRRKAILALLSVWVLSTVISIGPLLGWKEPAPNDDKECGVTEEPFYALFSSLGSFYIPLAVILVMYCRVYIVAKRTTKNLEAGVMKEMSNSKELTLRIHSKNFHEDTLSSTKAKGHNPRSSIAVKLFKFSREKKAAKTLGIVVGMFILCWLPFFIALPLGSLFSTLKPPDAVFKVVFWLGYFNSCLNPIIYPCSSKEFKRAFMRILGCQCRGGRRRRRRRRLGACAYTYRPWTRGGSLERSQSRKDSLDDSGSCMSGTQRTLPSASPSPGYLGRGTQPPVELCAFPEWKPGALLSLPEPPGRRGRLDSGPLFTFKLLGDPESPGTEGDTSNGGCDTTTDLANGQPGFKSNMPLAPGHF
T1 sequence (P23944 whole entry): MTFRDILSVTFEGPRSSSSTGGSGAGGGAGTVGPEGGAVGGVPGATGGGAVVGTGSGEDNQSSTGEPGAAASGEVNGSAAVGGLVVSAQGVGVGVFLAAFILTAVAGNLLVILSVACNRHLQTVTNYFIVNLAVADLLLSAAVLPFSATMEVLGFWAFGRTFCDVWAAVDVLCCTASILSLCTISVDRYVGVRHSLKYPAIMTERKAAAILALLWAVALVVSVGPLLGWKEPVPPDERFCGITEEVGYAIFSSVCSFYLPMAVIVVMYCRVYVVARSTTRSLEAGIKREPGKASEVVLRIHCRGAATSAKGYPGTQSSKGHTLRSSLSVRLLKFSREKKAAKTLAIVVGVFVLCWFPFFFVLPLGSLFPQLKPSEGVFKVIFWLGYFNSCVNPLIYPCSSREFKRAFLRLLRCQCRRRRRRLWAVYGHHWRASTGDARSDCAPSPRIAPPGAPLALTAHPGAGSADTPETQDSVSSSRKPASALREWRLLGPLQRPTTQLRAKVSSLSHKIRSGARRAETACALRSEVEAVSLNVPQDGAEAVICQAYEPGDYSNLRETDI
T1 sequence (P43140 whole entry): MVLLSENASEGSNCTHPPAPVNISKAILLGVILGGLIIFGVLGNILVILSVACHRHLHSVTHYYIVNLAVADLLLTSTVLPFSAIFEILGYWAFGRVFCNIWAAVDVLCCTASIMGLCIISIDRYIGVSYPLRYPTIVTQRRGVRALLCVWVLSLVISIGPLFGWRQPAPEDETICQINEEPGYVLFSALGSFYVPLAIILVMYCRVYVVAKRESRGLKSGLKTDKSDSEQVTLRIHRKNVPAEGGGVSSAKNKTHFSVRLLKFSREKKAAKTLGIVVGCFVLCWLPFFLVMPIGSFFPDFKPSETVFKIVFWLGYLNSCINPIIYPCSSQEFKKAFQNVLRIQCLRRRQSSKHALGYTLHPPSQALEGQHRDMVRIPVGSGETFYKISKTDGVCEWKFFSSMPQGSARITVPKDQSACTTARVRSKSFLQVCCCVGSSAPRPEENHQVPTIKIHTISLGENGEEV
Briefly: Inhibition of [3H]prazosin binding at alpha-1 adrenergic receptor in rat brain cortical membranes. The class given is cell membranes, Membrane. A digest of the protocol:
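Membranes from Sprague-Dawley rat cortex, sucrose/Tris homogenate washed three times. Assayed in 140 mM NaCl/5 mM MgCl2/50 mM Tris-HCl pH 7.4. 200 µg protein incubated with 0.8 nM [3H]prazosin; 10 µM phentolamine defined nonspecific binding. Nine concentrations in duplicate; IC50 from sigmoidal fit.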

A further assay is filed under the species Mus musculus. Briefly: Effective dose for protection against MES seizures in mice. The class given is functional. The essentials: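 Male Swiss Webster mice (23-27 g, food and water ad libitum), compound given iv as 5 mg/mL solution in 0.2 M Tris. Seizure protection tested 2 min after dosing; corneal electroshock, rectangular pulses 50 mA, 60-75 Hz, 0.8 ms width, 0.2 s train. Seizure scored as tonic hind-limb extension. ED50 with 95% confidence limits; at least 24 animals per compound.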

A further assay concerns the target D(2) dopamine receptor (Rattus norvegicus, UniProt P61169). Briefly: Inhibition of [3H]-raclopride binding at Dopamine receptor D2 in rat brain membranes. In kind it is cell membranes. A digest of the protocol:
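Rat striatal membranes, washed in 50 mM Tris-HCl pH 7.4, assayed in 120 mM NaCl/5 mM KCl/50 mM Tris-HCl pH 7.4. 200 µg membrane protein with 3 nM [3H]raclopride; nonspecific binding with 300 µM sulpiride. Nine concentrations in duplicate; IC50 by sigmoidal curve fit.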

Chain of Glutamate NMDA receptor; Grin1/Grin2b (Q00960 whole entry, other chains not shown): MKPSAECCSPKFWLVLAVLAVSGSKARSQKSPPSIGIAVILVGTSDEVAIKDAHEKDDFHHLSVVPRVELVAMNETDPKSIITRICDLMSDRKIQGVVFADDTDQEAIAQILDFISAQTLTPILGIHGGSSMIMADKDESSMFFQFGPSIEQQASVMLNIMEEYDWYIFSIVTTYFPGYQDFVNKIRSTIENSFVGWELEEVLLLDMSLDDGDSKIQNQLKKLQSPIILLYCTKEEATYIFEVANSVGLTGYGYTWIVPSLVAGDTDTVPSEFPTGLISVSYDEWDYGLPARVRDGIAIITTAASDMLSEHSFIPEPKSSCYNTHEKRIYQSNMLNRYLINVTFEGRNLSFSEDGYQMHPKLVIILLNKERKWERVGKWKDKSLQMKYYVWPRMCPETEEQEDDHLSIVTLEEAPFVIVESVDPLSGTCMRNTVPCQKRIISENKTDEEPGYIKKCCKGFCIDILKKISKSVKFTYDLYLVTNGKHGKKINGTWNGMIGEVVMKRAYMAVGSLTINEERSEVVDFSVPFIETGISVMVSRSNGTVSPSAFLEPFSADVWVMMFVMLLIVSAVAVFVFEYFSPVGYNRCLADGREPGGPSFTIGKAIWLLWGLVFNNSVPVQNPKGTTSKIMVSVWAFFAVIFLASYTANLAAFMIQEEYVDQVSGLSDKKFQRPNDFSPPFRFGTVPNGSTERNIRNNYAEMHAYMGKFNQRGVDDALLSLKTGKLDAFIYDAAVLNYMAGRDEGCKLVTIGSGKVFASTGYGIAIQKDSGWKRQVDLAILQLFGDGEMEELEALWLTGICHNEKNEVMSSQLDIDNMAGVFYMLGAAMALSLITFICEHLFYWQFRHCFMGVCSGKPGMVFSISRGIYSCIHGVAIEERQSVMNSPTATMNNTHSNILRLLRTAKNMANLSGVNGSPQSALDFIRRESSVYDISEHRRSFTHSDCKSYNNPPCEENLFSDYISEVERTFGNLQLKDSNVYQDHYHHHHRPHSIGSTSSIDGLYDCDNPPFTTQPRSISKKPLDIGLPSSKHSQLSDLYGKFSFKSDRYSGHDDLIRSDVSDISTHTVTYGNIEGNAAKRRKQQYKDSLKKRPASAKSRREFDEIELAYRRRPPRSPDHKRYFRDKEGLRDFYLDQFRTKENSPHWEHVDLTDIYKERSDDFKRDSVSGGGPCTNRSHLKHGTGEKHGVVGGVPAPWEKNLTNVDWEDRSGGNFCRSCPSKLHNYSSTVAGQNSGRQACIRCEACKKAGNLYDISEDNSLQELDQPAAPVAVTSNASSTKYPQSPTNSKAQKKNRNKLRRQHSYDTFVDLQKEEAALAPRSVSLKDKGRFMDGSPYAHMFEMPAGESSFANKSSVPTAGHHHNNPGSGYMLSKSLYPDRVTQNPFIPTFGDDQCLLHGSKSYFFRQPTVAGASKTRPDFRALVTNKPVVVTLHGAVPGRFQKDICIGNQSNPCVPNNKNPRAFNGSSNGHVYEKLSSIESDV
Chain of D(2) dopamine receptor (P61169 whole entry): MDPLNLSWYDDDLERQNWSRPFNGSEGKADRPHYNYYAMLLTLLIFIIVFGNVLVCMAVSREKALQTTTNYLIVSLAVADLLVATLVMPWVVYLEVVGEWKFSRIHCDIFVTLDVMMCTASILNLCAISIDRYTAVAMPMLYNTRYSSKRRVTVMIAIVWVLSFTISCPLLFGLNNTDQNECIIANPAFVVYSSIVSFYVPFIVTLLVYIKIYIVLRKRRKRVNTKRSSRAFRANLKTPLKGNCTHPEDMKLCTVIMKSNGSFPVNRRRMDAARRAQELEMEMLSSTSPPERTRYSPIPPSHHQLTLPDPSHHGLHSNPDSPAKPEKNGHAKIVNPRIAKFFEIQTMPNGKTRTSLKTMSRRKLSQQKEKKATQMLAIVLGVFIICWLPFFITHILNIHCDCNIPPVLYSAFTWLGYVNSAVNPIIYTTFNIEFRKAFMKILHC
Chain of Glutamate NMDA receptor; Grin1/Grin2a (Q00959 whole entry, other chains not shown): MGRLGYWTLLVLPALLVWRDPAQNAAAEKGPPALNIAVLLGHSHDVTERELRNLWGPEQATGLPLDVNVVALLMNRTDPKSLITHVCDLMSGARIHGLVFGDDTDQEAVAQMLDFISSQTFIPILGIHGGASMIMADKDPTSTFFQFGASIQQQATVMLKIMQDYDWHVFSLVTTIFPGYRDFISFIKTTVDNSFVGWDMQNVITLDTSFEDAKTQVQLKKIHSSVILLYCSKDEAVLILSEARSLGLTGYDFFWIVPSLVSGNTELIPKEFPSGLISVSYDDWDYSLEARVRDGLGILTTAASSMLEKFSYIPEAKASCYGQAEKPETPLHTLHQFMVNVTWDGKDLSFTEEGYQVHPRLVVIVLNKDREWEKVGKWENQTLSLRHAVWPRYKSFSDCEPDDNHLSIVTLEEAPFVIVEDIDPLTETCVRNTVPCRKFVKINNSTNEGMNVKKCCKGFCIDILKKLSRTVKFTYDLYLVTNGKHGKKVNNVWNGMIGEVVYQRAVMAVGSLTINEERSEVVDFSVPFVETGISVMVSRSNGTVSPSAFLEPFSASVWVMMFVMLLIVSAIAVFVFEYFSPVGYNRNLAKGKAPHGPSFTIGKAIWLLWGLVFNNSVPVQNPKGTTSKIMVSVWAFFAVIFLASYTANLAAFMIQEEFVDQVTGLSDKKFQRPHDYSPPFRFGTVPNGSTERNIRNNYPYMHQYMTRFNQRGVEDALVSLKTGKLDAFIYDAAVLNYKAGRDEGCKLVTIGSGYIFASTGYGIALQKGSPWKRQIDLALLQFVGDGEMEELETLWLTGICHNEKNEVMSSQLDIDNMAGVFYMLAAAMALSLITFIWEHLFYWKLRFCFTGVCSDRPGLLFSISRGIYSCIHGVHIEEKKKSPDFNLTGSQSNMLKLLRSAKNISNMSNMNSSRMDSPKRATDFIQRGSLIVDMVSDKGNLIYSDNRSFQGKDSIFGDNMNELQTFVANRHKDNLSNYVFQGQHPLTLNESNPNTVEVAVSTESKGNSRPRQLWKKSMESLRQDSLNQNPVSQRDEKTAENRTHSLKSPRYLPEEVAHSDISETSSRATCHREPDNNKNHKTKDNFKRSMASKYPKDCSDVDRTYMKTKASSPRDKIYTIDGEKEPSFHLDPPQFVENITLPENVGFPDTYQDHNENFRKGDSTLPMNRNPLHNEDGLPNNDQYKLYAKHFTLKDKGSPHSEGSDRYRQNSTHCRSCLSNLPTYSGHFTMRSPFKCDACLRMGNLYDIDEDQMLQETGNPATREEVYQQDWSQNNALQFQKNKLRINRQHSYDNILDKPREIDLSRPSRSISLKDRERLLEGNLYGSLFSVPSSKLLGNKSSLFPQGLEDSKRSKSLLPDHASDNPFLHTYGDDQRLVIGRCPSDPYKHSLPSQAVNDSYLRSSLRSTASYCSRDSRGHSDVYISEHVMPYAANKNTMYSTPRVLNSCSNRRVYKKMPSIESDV
Chain of Glutamate NMDA receptor; Grin1/Grin2c (Q00961 whole entry, other chains not shown): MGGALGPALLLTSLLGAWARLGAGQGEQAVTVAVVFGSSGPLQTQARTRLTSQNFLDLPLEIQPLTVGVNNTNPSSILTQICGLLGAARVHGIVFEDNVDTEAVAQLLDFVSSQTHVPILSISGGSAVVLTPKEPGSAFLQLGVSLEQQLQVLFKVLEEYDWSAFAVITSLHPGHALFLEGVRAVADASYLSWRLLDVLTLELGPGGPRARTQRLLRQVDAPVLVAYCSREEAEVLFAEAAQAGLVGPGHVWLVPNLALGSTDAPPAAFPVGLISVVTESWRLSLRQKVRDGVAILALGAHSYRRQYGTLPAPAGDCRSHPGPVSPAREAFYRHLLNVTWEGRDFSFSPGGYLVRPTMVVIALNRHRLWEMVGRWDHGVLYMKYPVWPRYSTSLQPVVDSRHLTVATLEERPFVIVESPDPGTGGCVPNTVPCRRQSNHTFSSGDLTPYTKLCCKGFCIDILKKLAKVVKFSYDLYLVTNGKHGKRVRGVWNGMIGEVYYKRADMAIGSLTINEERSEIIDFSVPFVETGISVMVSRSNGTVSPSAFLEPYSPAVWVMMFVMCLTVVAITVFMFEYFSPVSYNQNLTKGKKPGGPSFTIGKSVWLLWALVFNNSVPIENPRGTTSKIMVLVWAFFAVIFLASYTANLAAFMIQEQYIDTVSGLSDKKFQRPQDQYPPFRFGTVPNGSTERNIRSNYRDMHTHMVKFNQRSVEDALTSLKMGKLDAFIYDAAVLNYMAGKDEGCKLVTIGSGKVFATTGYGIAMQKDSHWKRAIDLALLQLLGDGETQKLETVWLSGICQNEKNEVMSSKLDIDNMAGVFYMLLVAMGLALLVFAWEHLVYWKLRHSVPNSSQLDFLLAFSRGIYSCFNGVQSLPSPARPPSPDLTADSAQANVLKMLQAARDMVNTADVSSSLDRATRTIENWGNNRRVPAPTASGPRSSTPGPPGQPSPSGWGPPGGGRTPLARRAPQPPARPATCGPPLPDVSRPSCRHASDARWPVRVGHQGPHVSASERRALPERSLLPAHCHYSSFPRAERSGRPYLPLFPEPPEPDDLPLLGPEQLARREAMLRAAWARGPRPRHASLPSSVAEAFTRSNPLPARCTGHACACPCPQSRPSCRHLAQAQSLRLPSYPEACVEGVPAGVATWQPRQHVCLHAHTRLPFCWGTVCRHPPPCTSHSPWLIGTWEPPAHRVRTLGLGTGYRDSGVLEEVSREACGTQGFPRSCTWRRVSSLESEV

One may read the IC50 as the midpoint of a concentration-inhibition curve. A higher IC50 goes with weaker potency in that assay. With `Oc1ccc(C2CCN(CCOCc3ccccc3)CC2)cc1`, the half-maximal inhibitory concentration (IC50) in assay [1] was 59 µM; in assay [2] it was greater than 100 µM; in assay [3] it was 0.019 µM.

Consider `CCCCN1CCC(c2ccc(O)cc2)CC1`, for which the 50% inhibitory concentration (IC50) in assay [1] was greater than 100 µM; in assay [2], greater than 100 µM; in assay [3] it was 61 µM.

In the case of `Oc1ccc(CC2CCN(CCCCc3ccccc3)CC2)cc1`, the results for the IC50 in assay [1], in assay [2] and in assay [3] were greater than 100 µM, greater than 100 µM and 0.071 µM, respectively.

As a reminder, the ED50 is the dose at which the effect has come halfway, by size or by number of responders. For the compound `Br.Oc1ccc(C2CCN(CCCCc3ccccc3)CC2)cc1`, the concentration for half-maximal inhibition (IC50) in assay [1] was greater than 100 µM; in assay [4], 0.54 µM; at D(2) dopamine receptor, 1.2 µM; in assay [2], greater than 100 µM; in assay [3] it was 0.022 µM. For the same compound, in the assay filed under Mus musculus, the ED50 was 0.23 mg/kg.

For the compound `COc1ccc(C2CCN(CCCCc3ccccc3)CC2)cc1.Cl`, the concentration for half-maximal inhibition (IC50) in assay [1] was greater than 100 µM; in assay [4], 1.7 µM; on D(2) dopamine receptor, 0.41 µM; in assay [2], greater than 100 µM; in assay [3], greater than 100 µM. In the assay listed under Mus musculus, this compound came in with an ED50 of 0.56 mg/kg.

Regarding `Oc1ccc(C2CCN(CCCCCc3ccccc3)CC2)cc1`, the IC50 in assay [1] is greater than 100 µM; in assay [2], greater than 100 µM; in assay [3], 0.075 µM.

Regarding `Oc1ccc(C2=CCN(CCCCc3ccccc3)CC2)cc1`, the IC50 in assay [1] was greater than 100 µM; in assay [2] it was greater than 100 µM; in assay [3], 0.011 µM.

On to `Oc1ccc(C2CCN(CCCc3ccccc3)CC2)cc1`, for which the IC50 was 51 µM in assay [1], greater than 100 µM in assay [2] and 0.074 µM in assay [3].

Regarding `Oc1ccc(CCCCN2CCC(c3ccccc3)CC2)cc1`, the IC50 in assay [1] was 43 µM; in assay [2], greater than 100 µM; in assay [3], 0.23 µM.

`Oc1ccc(C2(O)CCN(CCCCc3ccccc3)CC2)cc1`: the IC50 in assay [1] is 62 µM; in assay [4], 2.2 µM; on D(2) dopamine receptor, 22 µM; in assay [2], greater than 100 µM; in assay [3], 0.012 µM. This compound also gave an ED50 in the assay listed under Mus musculus of 2.3 mg/kg.

As for `Oc1ccc(CC2CCN(CCCc3ccccc3)CC2)cc1`, the values for the IC50 in assay [1], in assay [2] and in assay [3] were greater than 100 µM, greater than 100 µM and 0.059 µM, respectively.

Turning to `Oc1ccc(C2CCN(CCCCCc3ccccc3)C2)cc1` (stereo not drawn), the half-inhibitory concentration (IC50) in assay [1] was 41 µM; in assay [2], greater than 100 µM; in assay [3], 0.017 µM.

For the compound `Oc1ccc(C2CCN(CCCCc3ccccc3)C2)cc1` (stereo not drawn), the IC50 in assay [1] was 52 µM; in assay [2], greater than 100 µM; in assay [3], 0.13 µM.

Take `Oc1ccc(C2CCN(CC(O)CCc3ccccc3)CC2)cc1` (stereo not drawn): the IC50 is greater than 100 µM in assay [1]; 1.4 µM in assay [4]; 5.9 µM on D(2) dopamine receptor; greater than 100 µM in assay [2]; 0.019 µM in assay [3]. This compound also showed a median effective dose (ED50) in the assay listed under Mus musculus of 0.46 mg/kg.

Take `Oc1ccc(C2(O)CCN(CC(O)CCc3ccccc3)CC2)cc1` (stereo not drawn): the IC50 in assay [4] was 14 µM; at D(2) dopamine receptor it was 105 µM; in assay [2], greater than 100 µM; in assay [3], 0.026 µM. For the same compound, the 50% effective dose (ED50) in the assay filed under Mus musculus stood at 5.7 mg/kg.

For `c1ccc(CCCCN2CCC(c3ccccc3)CC2)cc1`, the IC50 is greater than 100 µM in assay [1], greater than 100 µM in assay [2] and 2.2 µM in assay [3].

Regarding `Oc1ccc(CC2CCN(CCC#Cc3ccccc3)CC2)cc1`, the IC50 in assay [1] was greater than 100 µM; in assay [2], greater than 100 µM; in assay [3] it was 0.8 µM.

With `Oc1ccc(CC2CCN(CC#Cc3ccccc3)CC2)cc1`, the IC50 in assay [1] was greater than 100 µM; in assay [2], greater than 100 µM; in assay [3], 0.18 µM.
